# In ChEMBL document CHEMBL2396641, “Synthesis, antioxidant, and antimicrobial evaluation of some 2-arylbenzimidazole derivatives” (Bioorg Med Chem Lett, 2013):
# Calls of active or inactive are those of the source. The rule behind the calls is not given here.
# Key:
# Staphylococcus aureus = test: Antibacterial activity against Staphylococcus aureus after 24 hrs by agar dilution method; format: functional
# NIH3T3 = test: Cytotoxicity against mouse NIH/3T3 cells after 48 hrs by SRB assay; format: cell-based; conditions: NIH3T3, 48 h
# [1] = system: Radical scavenging activity; test: Antioxidant activity assessed as DPPH radical scavenging activity after 30 mins by spectrophotometric analysis; format: functional
# Summary of the method: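 DPPH radical bleaching followed as loss of absorbance at 517 nm; IC50 derived; mean ± SD, n = 3.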
# [2] = Antioxidant activity assessed as ferric ion reducing ability after 20 mins by spectrophotometric analysis; format: functional
# A549 [3] = test: Antioxidant activity in human A549 cells assessed as inhibition of AAPH-induced oxidative stress at 100 uM after 2 hrs by flow cytometric analysis relative to control; format: functional; conditions: A549, 2 h
# Summary of the method: (§1)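 A549 cells pretreated with AAPH 1 h to induce ROS stress, then compound added; intracellular ROS (hydrogen peroxides, hydroxyl radicals) quantified with DCFH-DA, by fluorescence imaging (×200) or flow cytometry; one representative of three independent experiments.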
# A549 [4] = test: Antioxidant activity in human A549 cells assessed as protection against H2O2-induced cell death at 50 to 100 uM preincubated for 1 hr prior to H2O2-challenge measured after 24 hrs by SRB assay; format: functional, cell-based
# A549 [5] = test: Antioxidant activity in human A549 cells assessed as decrease in AAPH-induced oxidative stress after 2 hrs by DCFH-DA staining-based fluorescent microscopic analysis; format: functional, cell-based; summary of the method: as §1
# Bacillus cereus = test: Antibacterial activity against Bacillus cereus after 24 hrs by agar dilution method; format: functional
# [6] = Antioxidant activity assessed as superoxide radical anion scavenging activity by spectrophotometric analysis; format: functional
# Pseudomonas aeruginosa = test: Antibacterial activity against Pseudomonas aeruginosa after 24 hrs by agar dilution method; format: functional
# Escherichia coli = test: Antibacterial activity against Escherichia coli after 24 hrs by agar dilution method; format: functional
# A549 [7] = test: Antioxidant activity in human A549 cells assessed as inhibition of AAPH-induced oxidative stress at 50 uM after 2 hrs by flow cytometric analysis relative to control; format: functional; conditions: A549, 2 h; summary of the method: as §1
# [8] = Antioxidant activity assessed as hydroxyl radical scavenging activity after 1 hr by spectrophotometric analysis; format: functional
# [9] = system: Staphylococcus epidermidis; test: Antibacterial activity against Staphylococcus albus after 24 hrs by agar dilution method; format: functional
structure (smiles),measurement,setting,value
COc1cc(O)ccc1-c1nc2cc(O)ccc2[nH]1,MIC,Staphylococcus aureus,> 200 µM
same,IC50,NIH3T3,> 200 µM
same,EC50,[1],27 µM
same,Activity,[2],Dose-dependent effect
same,inhibition at 100 µM,A549 [3],70.4%
same,Activity,A549 [4],Active
same,Activity,A549 [5],Active
same,MIC,Bacillus cereus,> 200 µM
same,EC50,[6],> 200 µM
same,MIC,Pseudomonas aeruginosa,> 200 µM
same,MBC,Escherichia coli,25 µM
same,MIC,Escherichia coli,12.5 µM
same,inhibition at 50 µM,A549 [7],25.3%
same,EC50,[8],46 µM
same,MIC,[9],> 200 µM
